Reference: ChEMBL document CHEMBL4732146, “Nitric oxide-donating and reactive oxygen species-responsive prochelators based on 8-hydroxyquinoline as anticancer agents” (Eur J Med Chem, 2021)
pIC50: −log10 of the molar value. The source made the active and inactive calls. No cut-off for these calls is given here.

Assays:
[1] = test system: SW1990; assay: Antitumor activity against human SW1990 cells xenografted in Balb/c nude mouse assessed as tumor growth inhibition at 20 mg/kg, iv administered every 3 days measured after 21 days relative to control; type: functional; conditions: 504 h, time 21 day, read-out: TGI
In short: (§1)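 Male BALB/c nude mice, 3–5 weeks old, given 1 × 10⁷ SW1990 cells subcutaneously; when tumors reached about 65 mm³, randomised to groups of eight. Saline vehicle control, dosing intravenously every three days. Tumor size monitored every two days for three weeks; tumors dissected at sacrifice on day 21, volume = d² × D/2 (d smallest, D largest diameter). Mean ± SD.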

[2] = Stability of compound in presence of Fe3+ at 100 uM measured after 1 hr by RP-HPLC analysis; type: physicochemical
In short: (§2)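 Compound (100 µM) incubated at 37 °C for 1 h with one of: ROS species (1 mM), NO solution (1 mM), GSH (200 µM), CuCl₂ (10 µM) or FeCl₃ (10 µM). Percent decomposed was determined by RP-HPLC (ODS column, 0.1% TFA water/methanol gradient, 1 mL/min, 256 nm).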

[3] = test system: SW1990; assay: Cytotoxicity against human SW1990 cells assessed as reduction in cell viability measured after 48 hrs in presence of CuCl2 by MTT assay; type: functional, cell-based; conditions: SW1990, 48 h
In short: (§3)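 Cells seeded 6 × 10⁴ per well, cultured 24 h at 37 °C under 5% CO₂, then exposed to compound for 48 h, with or without 50 µM CuCl₂ or FeCl₃ co-incubation. MTT added for 4 h at 37 °C, formazan dissolved in DMSO, A490 read. IC50 reported as mean (SD), n = 3.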

[4] = test system: SW1990; assay: Induction of apoptosis in human SW1990 cells assessed as increase in cleaved caspase-3 expression at 8 to 12 uM measured after 24 hrs by Western blot analysis; type: functional, cell-based; conditions: dose 8-12 µM
In short: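 SW1990 cells seeded 5 × 10⁵ per well and grown 24 h at 37 °C, then treated 24 h. Lysates quantified by BCA, resolved by SDS-PAGE and transferred to nitrocellulose. Blocked in 5% milk, probed overnight at 4 °C for cleaved caspase-3, cleaved caspase-9, Bax and Bcl-2, then HRP secondary 2 h. ECL detection.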

[5] = Stability of compound in pH 10 PBS buffer assessed as parent compound remaining measured after 24 hrs by RP-HPLC analysis; type: physicochemical; conditions: read-out: Stabilty
In short: (§4)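 Compound (1 µM) stirred at 37 °C either in PBS (pH 5.0, 7.4 or 10.0) containing 5% DMSO or in DMEM with 10% FBS. Aliquots were analysed by RP-HPLC (0.1% TFA water/methanol gradient, 256 nm) for remaining intact compound, up to 24 h.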

[6] = Stability of compound in presence of GSH at 100 uM measured after 1 hr by RP-HPLC analysis; type: physicochemical; in short: as §2
[7] = test system: SW1990; assay: Cytotoxicity against human SW1990 cells assessed as reduction in cell viability measured after 48 hrs by MTT assay; type: functional, cell-based; conditions: SW1990, 48 h; in short: as §3
[8] = test system: SW1990; assay: Induction of apoptosis in human SW1990 cells at 12 uM measured after 24 hrs in presence of NO scavenger Carboxyl-PTIO by Annexin V-FITC/propidium iodide staining based flow cytometry; type: functional, cell-based
In short: (§5)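 SW1990 cells seeded 5 × 10⁵ per well and grown 24 h, then treated 24 h at 8 or 12 µM. Optional 1 h pretreatment with 20 mM NAC or 50 µM carboxyl-PTIO before 12 µM treatment. Cells stained with annexin V-FITC 15 min and PI 5 min at room temperature in the dark, then analysed by flow cytometry. Mean ± SD, n = 3.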

[9] = Stability of compound in pH 5 PBS buffer assessed as parent compound remaining measured after 24 hrs by RP-HPLC analysis; type: physicochemical; conditions: read-out: Stabilty; in short: as §4
[10] = test system: PANC-1; assay: Cytotoxicity against human PANC-1 cells assessed as reduction in cell viability measured after 48 hrs in presence of CuCl2 by MTT assay; type: functional, cell-based; conditions: PANC-1, 48 h; in short: as §3
[11] = Prodrug activation in NO at 100 uM measured after 1 hr by RP-HPLC analysis; in short: as §2
[12] = Prodrug activation in OH at 100 uM measured after 1 hr by RP-HPLC analysis; in short: as §2
[13] = test system: PANC-1; assay: Cytotoxicity against human PANC-1 cells assessed as reduction in cell viability measured after 48 hrs by MTT assay; type: functional, cell-based; conditions: PANC-1, 48 h; in short: as §3
[14] = test system: SW1990; assay: Induction of apoptosis in human SW1990 cells at 8 to 12 uM measured after 24 hrs by Annexin V-FITC/propidium iodide staining based flow cytometry; type: functional, cell-based; conditions: dose 8-12 µM; in short: as §5
[15] = test system: SW1990; assay: Antitumor activity against human SW1990 cells xenografted in Balb/c nude mouse assessed as tumor size at 20 mg/kg, iv administered every 3 days measured after 21 days (reference value: 1.23 +/- 0.25 cm3); type: functional; conditions: time 21 day; in short: as §1
[16] = Cytotoxicity against human H6C7 cells assessed as reduction in cell viability measured after 48 hrs by MTT assay; type: cell-based; conditions: H6C7, 48 h; in short: as §3
[17] = test system: SW1990; assay: Cell cycle arrest in human SW1990 cells assessed as increase in accumulation at G1-phase at 12 uM measured after 24 hrs by propidium iodide staining based flow cytometry; type: functional
In short: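 SW1990 cells seeded 5 × 10⁵ per well, grown 24 h, then treated 24 h. Washed in ice-cold PBS, fixed ≥24 h in ice-cold 70% alcohol, RNase A treated, PI-stained 30 min at 4 °C in the dark. DNA content read by flow cytometry to give cycle distribution. Mean ± SD, n = 3.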

[18] = Cytotoxicity against human RWPE2 cells assessed as reduction in cell viability measured after 48 hrs by MTT assay; type: cell-based; conditions: RWPE2, 48 h; in short: as §3
[19] = test system: PANC-1; assay: Cytotoxicity against human PANC-1 cells assessed as reduction in cell viability measured after 48 hrs in presence of FeCl3 by MTT assay; type: functional, cell-based; conditions: PANC-1, 48 h; in short: as §3
[20] = Prodrug activation in ClO- at 100 uM measured after 1 hr by RP-HPLC analysis; in short: as §2
[21] = Drug metabolism in human SW1990 cells assessed as nitric oxide release at 8 to 12 uM measured after 24 hrs by DAF-FM DA probe based flow cytometry; type: ADME, cell-based; conditions: sw1990, 24 h, dose 8-12 µM
In short: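 SW1990 cells at 80% confluence loaded with 5 µM DAF-FM DA for 20 min at 37 °C, rinsed, then incubated with compound. Optional 1 h pretreatment with 50 µM carboxyl-PTIO before 12 µM treatment. Fluorescence read by flow cytometry (ex 495 / em 515 nm). Mean ± SD, n = 3.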

- Stabilty [2]: Stable
- remaining at 24 h [5]: > 80%
- Stabilty [6]: Stable
- remaining at 24 h [9]: > 80%
- Drug metabolism [11]: Metabolite_Notdetected
- Drug metabolism [12]: Metabolite_Notdetected
- Drug metabolism [20]: Metabolite_Notdetected
- Drug metabolism [21]: Metabolite_Detected
SMILES: O=C(NCCCOc1no[n+]([O-])c1S(=O)(=O)c1ccccc1)c1ccc2cccc(OCc3ccc(B(O)O)cc3)c2n1
- inhibition in vivo at 20 mg/kg [1]: 61.8%
- pIC50 [3]: 5.92
- Activity [4]: Active
- pIC50 [7]: 5.05
- Activity [8]: inactive
- pIC50 [10]: 5.77
- pIC50 [13]: 4.98
- Activity [14]: Active
- Activity [15]: 0.47 cm3
- pIC50 [16]: < 4.30
- Activity [17]: Active
- pIC50 [18]: 4.45
- pIC50 [19]: 4.76
